This note sets out measurements from article PMC3741069 (Biochemistry, 2013).

In assay [1] the target is T1, nitrate reductase (NarB) (Synechococcus elongatus, UniProt P39458, K72Q).
T1 sequence (P39458 15-729 K72Q): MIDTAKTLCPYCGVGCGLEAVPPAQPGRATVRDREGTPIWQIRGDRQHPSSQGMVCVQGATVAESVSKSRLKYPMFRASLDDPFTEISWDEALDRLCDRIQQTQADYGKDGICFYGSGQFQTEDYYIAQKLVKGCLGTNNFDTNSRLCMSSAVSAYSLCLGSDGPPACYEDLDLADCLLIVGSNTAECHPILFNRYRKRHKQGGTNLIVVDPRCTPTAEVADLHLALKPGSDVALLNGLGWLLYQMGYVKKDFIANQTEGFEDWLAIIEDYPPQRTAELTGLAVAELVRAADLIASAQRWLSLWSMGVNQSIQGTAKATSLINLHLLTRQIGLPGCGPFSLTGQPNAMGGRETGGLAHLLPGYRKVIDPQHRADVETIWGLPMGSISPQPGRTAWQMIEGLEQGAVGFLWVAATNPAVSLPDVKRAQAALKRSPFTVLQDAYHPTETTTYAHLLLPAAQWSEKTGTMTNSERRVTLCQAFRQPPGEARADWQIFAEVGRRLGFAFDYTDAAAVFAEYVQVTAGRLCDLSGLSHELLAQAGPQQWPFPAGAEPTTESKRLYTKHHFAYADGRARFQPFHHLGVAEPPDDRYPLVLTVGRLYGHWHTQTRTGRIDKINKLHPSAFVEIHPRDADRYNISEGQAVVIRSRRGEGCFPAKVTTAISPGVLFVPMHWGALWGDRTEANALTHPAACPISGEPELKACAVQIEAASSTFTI
The assay can be described thus: spectral perturbation titration. The class given is binding. An outline of the steps: (§1)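 Single-residue NarB variants were made by site-directed mutagenesis and expressed and purified as for wild type (His6, Co affinity, DEAE, gel filtration). Complex formation with ferredoxin or nitrate was followed by difference absorbance at variant-specific wavelength pairs chosen for signal:noise. The change at saturating nitrate was taken as 100% complex. Kd came from fitting perturbation magnitude against ligand concentration to a single binding isotherm.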

Assay [2] addresses T2, nitrate reductase (NarB) (Synechococcus elongatus, UniProt P39458, K144R).
T2 sequence (P39458 15-729 K144R): T1 sequence (P39458 15-729 K72Q) with Q58K, K130R
In words: spectral perturbation titration. The class given is binding. An outline of the steps:
as §1

Where a chain is given by its changes, count along the chain named.

By Kd is commonly meant a measure of binding affinity in units of concentration. Read a low Kd as tighter binding. Consider `O=[N+]([O-])O` [nitrate], for which the equilibrium dissociation constant (Kd) in assay [1] was 8 ± 2.3 µM; in assay [2] it was 13.4 ± 3 µM.
